This is a sample that favours compounds with a hit; in the whole collection about 3.7% have one here.
KCNK9 block = inhibitors of human KCNK9 two-pore domain potassium channel; Q9NPC2; HEK293 KCNK9, FluxOR thallium flux fluorescence; hits give low values; B-score at 10 µM; 310,000 compounds, 1.2% hits; AID 488922;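 active = ratio B-score over 3 SD below the library mean, with starting fluorescence within 5 SD of its mean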;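 note: negative B-score means less thallium flux so channel inhibition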
KCNK3 block = human KCNK3 channel inhibition, primary screen. 340,000 compounds, 0.84% hits. O14649. CHO-KCNK3 thallium flux, FluxOR fluorescence; hits give low values. B-score at 10 µM;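 active = B-score under library mean minus 4 SD, starting fluorescence ratio at most library mean plus 5 SD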;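 note: more negative B-score means stronger inhibition of thallium flux through KCNK3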
Kir21 inh = inhibitors of mouse Kir2.1 inward-rectifier potassium channel; HEK293-Kir2.1, FluxOR thallium flux fluorescence; hits give low values; B-score at 10 µM; 310,000 compounds, 0.85% hits; AID 1672;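 active = fluorescence ratio B-score at or below minus 3 SD of library scores, with starting-brightness B-score within 2 SD, cut at about -4.2 in these data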;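 note: channel flux triggered by added potassium and thallium sulfate stimulus; B-score of peak minus minimum fluorescence over baseline after thallium stimulus; more negative B-score means stronger Kir2.1 block with less thallium influx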
Target sequence (P35561 whole entry, looked up): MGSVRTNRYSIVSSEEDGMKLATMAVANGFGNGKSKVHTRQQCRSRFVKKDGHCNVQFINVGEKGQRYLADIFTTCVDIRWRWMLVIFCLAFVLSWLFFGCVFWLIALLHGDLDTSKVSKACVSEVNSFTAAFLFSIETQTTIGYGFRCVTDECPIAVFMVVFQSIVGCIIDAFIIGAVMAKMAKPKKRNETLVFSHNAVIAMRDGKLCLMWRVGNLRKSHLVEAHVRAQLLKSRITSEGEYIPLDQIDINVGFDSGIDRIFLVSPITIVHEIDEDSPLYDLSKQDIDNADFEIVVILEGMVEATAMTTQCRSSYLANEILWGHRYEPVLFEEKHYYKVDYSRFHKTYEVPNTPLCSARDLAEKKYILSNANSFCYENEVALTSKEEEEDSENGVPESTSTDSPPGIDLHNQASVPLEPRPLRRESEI
KCNQ1 block = inhibitors of human KCNQ1 potassium channel; P51787; CHO-K1 KCNQ1, FluxOR thallium flux fluorescence; hits give high values; B-score at 10 µM; 310,000 compounds, 1.3% hits;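 active = compounds whose thallium flux B-score, printed positive for inhibition, exceeds three library SD while starting fluorescence stays within three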;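 note: channel opened by potassium depolarization with thallium stimulus after 20 min compound exposure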
KCNQ1 act = human KCNQ1 channel potentiation or activation; P51787; CHO-K1 KCNQ1, thallium flux FluxOR fluorescence; hits give high values; 310,000 compounds, 0.35% hits; B-score at 10 µM;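 active = fluorescence ratio B-score, a plate-corrected score, at least three library SD, with initial intensity B-score within 5 SD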
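Test system: CHO-K1 cells stably expressing KCNQ1 / Medium: assay buffer / Also added: depolarizing K+/Tl+ stimulus, K2SO4 and Tl2SO4 each 12.5 mM in 5x stock / Incubation: 90 min dye loading and 20 min compound exposure, both at room temperature / Signal: thallium influx via FluxOR fluorescence, kinetic imaging / Evaluation: B score of baseline-normalized fluorescence ratio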
hERG protect = shields human hERG channel from block by proarrhythmic agents; activation (rescue from dofetilide block), less the hit threshold, % at 10 µM; AID 1511; Q12809; CHO-hERG, FluxOR thallium flux, dofetilide IC70 present; 310,000 compounds, 0.51% hits;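 active = activation above the mean of controls blocked by dofetilide plus 5 SD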;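 note: thallium influx through hERG after potassium depolarization seen as dye fluorescence rise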
KCNK3 inh conf = confirmation of human KCNK3 two-pore domain potassium channel inhibitors; 2,400 compounds, 99% hits; ratio percent of control, % at 10 µM; CHO-KCNK3 thallium flux, FluxOR fluorescence; 0% buffer, 100% carvedilol maximal block; AID 651638; shares compounds with KCNK3 block;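 active = ratio percent of control, averaged over triplicates, above buffer control mean plus 5 SD, cut at about 64% in these data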;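 note: ratio is the fluorescence rise from min to max over baseline after thallium stimulus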
KCNK3 uninduced = KCNK3 inhibitor counter-screen hit in non-induced cells; shares compounds with KCNK3 block; non-induced KCNK3 parental cells, FluxOR thallium flux; hits give low values; thallium flux ratio (lower = more inhibition) at 10 µM; 2,400 compounds, 40% hits; AID 651747;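 active = thallium flux ratio, averaged over three wells, more than 5 SD below the buffer control mean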;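 note: host cells are CHO cells without KCNK3 induction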
Numbers stand for hits; - = inactive; . = no result shown.

SMILES | KCNK9 block | KCNK3 block | Kir21 inh | KCNQ1 block | KCNQ1 act | hERG protect | KCNK3 inh conf | KCNK3 uninduced
Cc1nn(Cc2noc(C(=O)NC3CCC(C)CC3)n2)c(C)c1Br (stereo not drawn) | - | - | - | - | - | - | . | .
C=CCc1cccc(/C=N/NC(=O)c2ccccc2OC)c1O | -7.7 | -9.5 | - | - | - | - | 94 | -
CC(=O)c1c(C)[nH]c(C(=O)OCC(=O)N(Cc2ccccc2)C(C)(C)C)c1C | . | - | . | . | . | . | . | .
Cc1ccc(S(=O)(=O)NCc2ccccc2)cc1C(=O)N(C)CC(=O)Nc1c(Cl)cccc1Cl | - | - | - | - | - | - | . | .
COc1ccc(S(=O)(=O)NCC(=O)N(CC(=O)NCc2ccco2)C2CCCC2)cc1 | - | - | - | - | - | - | . | .
N#Cc1ccccc1S(=O)(=O)N1CCN(C(=O)Cc2coc3cc(O)ccc23)CC1 | . | -12 | . | . | . | . | - | -
O=C1C=CC(=O)N1Cc1ccccn1 | . | - | . | . | . | . | . | .
Cc1cc(C)c(OCCCCN(C)C)c(Br)c1 | - | - | - | - | - | - | . | .
O=S(=O)(c1ccccc1)N1CCN(Cc2cc3c(cc2Br)OCCO3)CC1 | . | - | . | . | . | . | . | .
COc1ccc(C2C(C#N)=C(N)Oc3cc(O)ccc32)cc1Cl (stereo not drawn) | - | -8.99 | - | 6 | - | - | 110.3 | 0.155
c1ccc(CCNc2ncnc3scc(C4COc5ccccc5O4)c23)cc1 (stereo not drawn) | - | -9.1 | - | - | - | - | 127 | 0.12
O=C(N/N=C/c1ccc[nH]1)c1ccccc1O | - | -9 | - | - | - | - | 81 | -
COc1cccc(C(=O)Nc2cccc(NC(=O)c3ccccc3Cl)c2)c1 | - | -12 | - | - | - | - | 96 | -
O=C(c1ccc(F)cc1F)N1CCN(S(=O)(=O)c2ccc3c(c2)OCCO3)CC1 | . | - | . | . | . | . | . | .
CCC(c1nnnn1C(C)(C)C)N(Cc1ccco1)Cc1cc2cccc(C)c2[nH]c1=O (stereo not drawn) | - | - | - | - | - | - | . | .
Cc1cc(O)c(C(C)C)cc1NC(=O)c1ccc(Cl)cc1 | - | - | - | - | - | - | . | .
COc1ccc(N2CCN(c3cc(C)c4ccc(C)cc4n3)CC2)cc1 | - | - | - | - | - | - | . | .
Cc1nonc1C1CCCN1Cc1cn[nH]c1-c1ccc(-c2ccccc2)cc1 (stereo not drawn) | -7 | -8.9 | - | - | - | - | 102 | -
N#Cc1nc(COc2ccc(Cl)cc2)oc1NCc1ccc2c(c1)OCO2 | - | -11.4 | - | - | - | - | 137.7 | 0.156
CCOc1ccc(C(=O)NCCC(=O)N2CCC3(CC2)NCCc2[nH]cnc23)cc1OCC | - | - | - | - | - | - | . | .
Cc1cccc(NC(=O)c2ccc(N(C)C3CCCCC3)c([N+](=O)[O-])c2)n1 | - | -11.2 | - | - | - | - | 128.0 | 0.123
CC(=NNC(=O)c1ccc(NS(=O)(=O)c2cccs2)cc1)c1ccc(OCC(N)=O)cc1 | . | - | . | . | . | . | . | .
CCOC(=O)C1=NN(c2ccccc2)C2=NC(C)=C(C(=O)OC)C(c3cccs3)N12 (stereo not drawn) | - | - | - | - | - | - | . | .
COC(=O)c1ccc(C(=O)OC)c(NC(=O)CCC(=O)O)c1 | - | - | - | - | - | - | . | .
COc1ccc(OC)c(Nc2nc(-c3cccs3)cs2)c1 | - | -9.1 | - | - | - | - | 90 | -
SMILES | KCNK9 block | KCNK3 block | Kir21 inh | KCNQ1 block | KCNQ1 act | hERG protect | KCNK3 inh conf | KCNK3 uninduced
N#Cc1sc2nc(-c3cccs3)cc(-c3ccc(Cl)cc3)c2c1N | -6.97 | -14.2 | - | - | - | - | 131.7 | -
Cc1cc(C(=O)Cn2nnc3ccccc3c2=O)c(C)n1Cc1cccs1 | - | -9.1 | - | - | - | - | 111 | -
CCCCNS(=O)(=O)CCNCc1ccco1 | . | - | . | . | . | . | . | .
CC[C@H]1OC(=O)[C@H](C)[C@@H](O[C@H]2C[C@@](C)(OC)[C@@H](O)[C@H](C)O2)[C@H](C)[C@@H](O[C@@H]2O[C@H](C)C[C@H](N(C)C)[C@H]2O)[C@](C)(OC)C[C@@H](C)C(=O)[C@H](C)[C@@H](O)[C@]1(C)O | - | - | - | - | - | - | . | .
COc1ccc(N2CCOCC2)c(NC(=O)c2cccc3ccccc23)c1 | - | -9.54 | - | - | - | - | 108.3 | -
CCOC(=O)c1[nH]c2ccccc2c1NC(=O)C(C)(C)C | - | - | - | - | - | - | . | .
CN(CC(=O)Nc1cccc(S(=O)(=O)N2CCCC2)c1)CC(=O)Nc1ccc(Cl)c(C(F)(F)F)c1 | - | -11 | - | - | - | - | 128 | 0.14
CC(=O)Nc1cc(C(=O)OC(C(=O)c2ccccc2)c2ccccc2)ccc1C (stereo not drawn) | - | -10 | - | - | - | - | 79 | -
CC1=CC(C)(C)N2C(=O)C3(C(C#N)=C(N)Oc4cc(O)ccc43)c3c(C)c(C)cc1c32 (stereo not drawn) | - | -8.9 | - | - | - | - | 81 | 0.16
O=C(CSc1ccc(-c2ccc(Cl)cc2)nn1)NC1CCCC1 | - | - | - | - | - | - | . | .
Cc1ccc(CNC(=O)/C=C/c2ccc(Br)o2)cc1 | - | - | - | - | - | - | . | .
CCN1CC(C)(C)N(C(=O)c2ccccc2)CC1(C)C | . | - | . | . | . | . | . | .
CC(C)S(=O)(=O)C1=NSC2=NC(=O)/C(=C\c3ccc(-c4cccc(C(=O)O)c4)o3)C(=N)N21 | . | - | . | . | . | . | . | .
O=C(O)CNS(=O)(=O)c1ccc2c(c1)Cc1cc(S(=O)(=O)NCC(=O)O)ccc1-2 | - | - | - | - | - | - | . | .
Cc1ccc(N)cc1O | . | - | . | . | . | . | . | .
CC1=C(C(=O)Nc2ccccc2)C(c2ccco2)C(C#N)=C(SCC(=O)Nc2cccc(C)c2C)N1 (stereo not drawn) | - | - | - | - | - | - | . | .
CCn1c(C(=O)NCCCN2CCc3ccccc3C2)cc2sccc21 | - | - | - | - | - | - | . | .
N#CC1=C(N)NC(SCC(=O)Nc2ccccc2)=C(C#N)C12CCCCC2 | - | -9.48 | - | - | - | - | 106.0 | 0.139
COc1cc2nc(Nc3ccc(C)c(C)c3)nc(N)c2cc1OC | - | -9.3 | -4.7 | - | - | - | 114 | -
Cc1cc(O)c(C(C)C)cc1NC(=O)c1cccc(Cl)c1 | - | -9 | - | - | - | - | 109 | -
O=c1[nH]c([N+](=O)[O-])nn1C(c1ccccc1)c1ccccc1 | - | -10 | - | - | - | - | - | -
COc1cccc(CN(C)C(=O)c2ccccc2Sc2ccccc2C#N)c1OC | - | -8.74 | - | - | - | - | 98.3 | -

Screening data from PubChem BioAssay.
